ChEMBL document CHEMBL2150954, “A novel, unusually efficacious duocarmycin carbamate prodrug that releases no residual byproduct” (J Med Chem, 2012)
Calls of active or inactive are those of the source. No cut-off for these calls is given here.

Legend:
L1210 [1] = test: Cytotoxicity against mouse L1210 cells; assay type: functional, cell-based
[2] = Chemical stability of the compound in 1:1 of TFA/CH2Cl2-4N HCl/EtOAc solution up to 72 hrs; assay type: physicochemical; details: buffer
[3] = Drug degradation in phosphate buffer assessed as cleavage over 4 weeks; assay type: physicochemical; details: 672 h
[4] = Fraction unbound in human plasma incubated over 48 hrs; assay type: ADME, cell-free
Nucleic Acid = test: Binding affinity to w794 DNA assessed as DNA alkylation by cell-free assay; assay type: nucleic-acid assay
L1210 [5] = test: Antitumor activity against mouse L1210 cells xenografted in DBA/2J mouse assessed as mean survival days at 300 ug/kg, ip administered on day 1, 5 and 9 relative to control; assay type: functional
L1210 [6] = test: Antitumor activity against mouse L1210 cells xenografted in DBA/2J mouse assessed as mean survival days at 1000 ug/kg, ip administered on day 1, 5 and 9 relative to control; assay type: functional
L1210 [7] = test: Antitumor activity against mouse L1210 cells xenografted in DBA/2J mouse assessed as mean survival days at 3000 ug/kg, ip administered on day 1, 5 and 9 relative to control; assay type: functional
L1210 [8] = test: Antitumor activity against mouse L1210 cells xenografted in DBA/2J mouse assessed as mean survival days at 9000 ug/kg, ip administered on day 1, 5 and 9 relative to control; assay type: functional
L1210 [9] = test: Antitumor activity against mouse L1210 cells xenografted in DBA/2J mouse assessed as disease cure at 300 […], ip administered on day 1, 5 and 9 measured up to 250 days; assay type: functional, organism-based
L1210 [10] = test: Antitumor activity against mouse L1210 cells xenografted in DBA/2J mouse assessed as disease cure at 1000 […], ip administered on day 1, 5 and 9 measured up to 250 days; assay type: functional, organism-based
L1210 [11] = test: Antitumor activity against mouse L1210 cells xenografted in DBA/2J mouse assessed as disease cure at 3000 […], ip administered on day 1, 5 and 9 measured up to 250 days; assay type: functional, organism-based
L1210 [12] = test: Antitumor activity against mouse L1210 cells xenografted in DBA/2J mouse assessed as disease cure at 9000 […], ip administered on day 1, 5 and 9 measured up to 250 days; assay type: functional, organism-based
[13] = Half life in human plasma at 1 ug/mL at pH 7 by HPLC analysis; assay type: ADME, cell-free
[14] = Chemical stability of the compound in 1:1 of TFA/CH2Cl2-4N HCl/EtOAc solution for 48 hrs; assay type: physicochemical; details: buffer
[15] = Drug degradation in 1:1 of TFA/CH2Cl2-4N HCl/EtOAc solution assessed as cleavage of Boc protecting group; assay type: physicochemical; details: buffer
[16] = Chemical stability of the compound in Et3N/CH2Cl2 solution after 2 hrs; assay type: physicochemical
[17] = Chemical stability of the compound in Et3N/CH2Cl2 solution after 24 hrs; assay type: physicochemical
[18] = Chemical stability of the compound in Et3N/CH2Cl2 solution after 48 hrs; assay type: physicochemical
[19] = Chemical stability of the compound in DMAP/CH2Cl2 solution after 2 hrs; assay type: physicochemical
[20] = Chemical stability of the compound in DMAP/CH2Cl2 solution after 24 hrs; assay type: physicochemical
[21] = Drug degradation in DMAP/CH2Cl2 solution assessed as hydrolysis after 48 hrs; assay type: physicochemical; details: read-out: Drug degradation
[22] = Chemical stability of the compound in NaHCO3/THF solution after 2 hrs; assay type: physicochemical
[23] = Chemical stability of the compound in NaHCO3/THF solution after 24 hrs; assay type: physicochemical
[24] = Drug degradation in NaHCO3/THF solution assessed as hydrolysis after 48 hrs; assay type: physicochemical; details: read-out: Drug degradation
[25] = Drug degradation in NaHCO3/1:1 of THF:H2O solution assessed as hydrolysis after 2 hrs; assay type: physicochemical; details: NaHCO3 in 1:1 THF:H2O solution; read-out: Drug degradation
[26] = Drug degradation in NaHCO3/1:1 of THF:H2O solution assessed as hydrolysis after 24 hrs; assay type: physicochemical; details: NaHCO3 in 1:1 THF:H2O solution; read-out: Drug degradation
[27] = Drug degradation in NaHCO3/1:1 of THF:H2O solution assessed as hydrolysis after 48 hrs; assay type: physicochemical; details: NaHCO3 in 1:1 THF:H2O solution; read-out: Drug degradation
[28] = Drug degradation in NaHCO3/1:1 of DMF:H2O solution assessed as hydrolysis after 2 hrs; assay type: physicochemical; details: NaHCO3 in 1:1 DMF:H2O solution; read-out: Drug degradation
[29] = Drug degradation in NaHCO3/1:1 of DMF:H2O solution assessed as hydrolysis after 24 hrs; assay type: physicochemical; details: NaHCO3 in 1:1 DMF:H2O solution; read-out: Drug degradation
[30] = Drug degradation in NaHCO3/1:1 of DMF:H2O solution assessed as hydrolysis after 48 hrs; assay type: physicochemical; details: NaHCO3 in 1:1 DMF:H2O solution; read-out: Drug degradation
[31] = Drug degradation in NaHCO3/MeOH solution assessed as hydrolysis after 2 hrs; assay type: physicochemical; details: read-out: Drug degradation
[32] = Drug degradation in NaHCO3/MeOH solution assessed as hydrolysis after 24 hrs; assay type: physicochemical; details: read-out: Drug degradation
[33] = Drug degradation in NaHCO3/MeOH solution assessed as hydrolysis after 48 hrs; assay type: physicochemical; details: read-out: Drug degradation
[34] = Chemical stability in MeOH after 48 hrs in presence of 100 equiv BnSH and BnOH; assay type: physicochemical
In short: (§1)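 Compound exposed to 100 equiv each of BnSH and BnOH in MeOH or THF at 23 °C for 48 h and monitored for cleavage.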

[35] = Chemical stability in THF after 48 hrs in presence of 100 equiv BnSH and BnOH; assay type: physicochemical; in short: as §1
[36] = Chemical stability in THF after 24 hrs in presence of BnNH2; assay type: physicochemical
[37] = Drug degradation in MeOH after 24 hrs in presence of 100 equiv BnNH2; assay type: physicochemical
L1210 [38] = test: Antitumor activity against mouse L1210 cells xenografted in DBA/2J mouse assessed as mean survival days at 60 ug/kg, ip administered on day 1, 5 and 9 relative to control; assay type: functional
L1210 [39] = test: Antitumor activity against mouse L1210 cells xenografted in DBA/2J mouse assessed as mean survival days at 100 ug/kg, ip administered on day 1, 5 and 9 relative to control; assay type: functional
L1210 [40] = test: Antitumor activity against mouse L1210 cells xenografted in DBA/2J mouse assessed as mean survival days at 250 ug/kg, ip administered on day 1, 5 and 9 relative to control; assay type: functional
L1210 [41] = test: Antitumor activity against mouse L1210 cells xenografted in DBA/2J mouse assessed as mean survival days at 500 ug/kg, ip administered on day 1, 5 and 9 relative to control; assay type: functional
In short: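 Syngeneic L1210 cells (1 × 10⁶) given ip to B6D2F1 mice on day 0. Ten mice per group, randomised to vehicle control or treatment. Compound given in 100% DMSO ip on days 1, 5 and 9, with daily monitoring. T/C = total survival days of treated group ÷ total survival days of control × 100.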

L1210 [42] = test: Antitumor activity against mouse L1210 cells xenografted in DBA/2J mouse assessed as disease cure at 60 […], ip administered on day 1, 5 and 9 measured up to 250 days; assay type: functional, organism-based
L1210 [43] = test: Antitumor activity against mouse L1210 cells xenografted in DBA/2J mouse assessed as disease cure at 100 […], ip administered on day 1, 5 and 9 measured up to 250 days; assay type: functional, organism-based
L1210 [44] = test: Antitumor activity against mouse L1210 cells xenografted in DBA/2J mouse assessed as disease cure at 250 […], ip administered on day 1, 5 and 9 measured up to 250 days; assay type: functional, organism-based
L1210 [45] = test: Antitumor activity against mouse L1210 cells xenografted in DBA/2J mouse assessed as disease cure at 500 […], ip administered on day 1, 5 and 9 measured up to 250 days; assay type: functional, organism-based
[46] = Half life in calf serum at 2 uM by RP-HPLC analysis; assay type: ADME, cell-free, Bos taurus; details: cattle

Molecule `O=C1Nc2cccc3c4c(cc(c23)O1)N(C(=O)c1cc2cc(NC(=O)c3cc5ccccc5[nH]3)ccc2[nH]1)C[C@@H]4CCl` has an IC50 (L1210 [1]) of 40 nM.

With `O=C1Nc2cccc3c4c(cc(c23)O1)N(C(=O)c1cc2cc(NC(=O)c3cc5ccccc5[nH]3)ccc2[nH]1)C[C@H]4CCl` the Stability [2] was “Stable”, the Drug degradation [3] was “Not Active” and the fraction unbound at 48 h [4] was 0.05. The IC50 (L1210 [1]) was 6.6 nM, the Activity (Nucleic Acid) was “inactive” and the T/C (L1210 [5]) was 140%. For the same molecule, the T/C (L1210 [6]) was over 275%, the T/C (L1210 [7]) was over 310% and the T/C (L1210 [8]) was over 980%. For the same molecule, the Activity (L1210 [9]) was “inactive”, the Activity (L1210 [10]) was “inactive” and the Activity (L1210 [11]) was “inactive”. The Activity (L1210 [12]) was “Active”.

For `CCN(CC)c1ccc2cc(C(=O)Nc3ccc4[nH]c(C(=O)N5C[C@@H](CCl)c6c5cc(OC(=O)Nc5ccccc5)c5[nH]cc(C)c65)cc4c3)oc2c1` [CARZELESIN], the half-life at 1 ug/mL [13] was under 1 h.

For `CC(C)(C)OC(=O)N1C[C@@H](CCl)c2c1cc1c3c(cccc23)NC(=O)O1`, the Stability [14] was “Stable”, the Drug degradation [15] was “Active” and the Stability [16] was “Stable”. For the same molecule, the Stability [17] was “Stable”, the Stability [18] was “Stable” and the Stability [19] was “Stable”. The Stability [20] was “Stable”, the degraded at 48 h [21] was 12% and the Stability [22] was “Stable”. For the same molecule, the Stability [23] was “Stable”, the degraded at 48 h [24] was 7% and the degraded at 2 h [25] was under 4%. The degraded at 24 h [26] was 4%, the degraded at 48 h [27] was 9% and the degraded at 2 h [28] was 7%. It also gave a degraded at 24 h [29] of 12%, a degraded at 48 h [30] of 19% and a degraded at 2 h [31] of 18%. The degraded at 24 h [32] was 74%, the degraded at 48 h [33] was 100% and the Stability [34] was “Stable”. The Stability [35] was “Stable”, the Stability [36] was “Stable” and the Drug degradation [37] was “Active”. For the same molecule, the IC50 (L1210 [1]) was 4900 nM.

In the case of `O=C(Nc1ccc2[nH]c(C(=O)N3C[C@@H](CCl)c4c3cc(O)c3ccccc43)cc2c1)c1cc2ccccc2[nH]1` [SECO-CBI-INDOLE], the T/C (L1210 [38]) is reported as 197%, the T/C (L1210 [39]) is reported as 36% and the T/C (L1210 [40]) is reported as 21%. The T/C (L1210 [41]) was 17%, the Activity (L1210 [42]) was “inactive” and the Activity (L1210 [43]) was “inactive”. For the same molecule, the Activity (L1210 [44]) was “inactive” and the Activity (L1210 [45]) was “inactive”.

`Br.COC(=O)c1c(C)[nH]c2c(OC(=O)N3CCN(C)CC3)cc3c(c12)[C@H](CBr)CN3C(=O)c1cc2cc(OC)c(OC)c(OC)c2[nH]1` [PIBROZELESIN HYDROBROMIDE] gave a half-life at 2 µM [46] of 20 h.

In the case of `COc1c(O)c2c(c3cc(C(=O)N4CCc5c4c(O)c(OC)c4[nH]c(C(=O)N6C[C@@H]7C[C@]78C6=CC(=O)c6[nH]cc(C)c68)cc54)[nH]c13)CCN2C(N)=O`, the IC50 (L1210 [1]) is reported as 0.02 nM.

`CC(C)(C)OC(=O)N1C[C@H](CCl)c2c1cc1c3c(cccc23)NC(=O)O1` showed an IC50 (L1210 [1]) of 5800 nM.

In the case of `Nc1cccc2c1C(=O)C=C1N(C(=O)c3cc4cc(NC(=O)c5cc6ccccc6[nH]5)ccc4[nH]3)CC3CC123` (racemic), the IC50 (L1210 [1]) is reported as 0.21 nM.
